Experimental data taken from ChEMBL document CHEMBL4400568, “The design of 1,4-naphthoquinone derivatives and mechanisms underlying apoptosis induction through ROS-dependent MAPK/Akt/STAT3 pathways in human lung cancer cells” (Bioorg Med Chem, 2019).
Activity calls are given as the source filed them. The calls are words filed in the database; no cut-off is given here.

Assays:
A549 [1] = test: Induction of apoptosis in human A549 cells assessed as late apoptotic cells at 3 uM after 24 hrs by Annexin V-FITC/propidium iodide staining-based flow cytometric analysis (reference value: 4.52%); format: functional
A549 [2] = test: Induction of apoptosis in human A549 cells assessed as early apoptotic cells at 3 uM after 6 hrs by Annexin V-FITC/propidium iodide staining-based flow cytometric analysis (reference value: 2.73%); format: functional
IMR-90 = test: Cytotoxicity against human IMR90 cells assessed as reduction in cell viability after 24 hrs by MTT assay; format: cell-based; details: imr-90, 24 h
In short: (§1)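 Log-phase cells seeded at 1 × 10⁴ per well. Lung cancer lines (A549, NCI-H23, NCI-H460) and normal lines (IMR-90, QSG-7701, HEK-293A) each exposed to 1, 3, 10, 30 and 100 μM for 24 h. MTT (5 mg/mL stock) added for 2 h at 37°C, formazan dissolved in DMSO, absorbance read at 490 nm. Three independent experiments, mean ± SD.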

A549 [3] = test: Induction of apoptosis in human A549 cells assessed as early apoptotic cells at 3 uM after 3 hrs by Annexin V-FITC/propidium iodide staining-based flow cytometric analysis (reference value: 2.73%); format: functional
[4] = Cytotoxicity against HEK293A cells assessed as reduction in cell viability after 24 hrs by MTT assay; format: cell-based; details: human, hek293-a; in short: as §1
A549 [5] = test: Induction of apoptosis in human A549 cells assessed as late apoptotic cells at 3 uM after 6 hrs by Annexin V-FITC/propidium iodide staining-based flow cytometric analysis (reference value: 4.52%); format: functional
A549 [6] = test: Induction of apoptosis in human A549 cells assessed as early apoptotic cells at 3 uM after 12 hrs by Annexin V-FITC/propidium iodide staining-based flow cytometric analysis (reference value: 2.73%); format: functional
NCI-H460 = test: Cytotoxicity against human NCI-H460 cells assessed as reduction in cell viability after 24 hrs by MTT assay; format: functional, cell-based; in short: as §1
NCI-H23 = test: Cytotoxicity against human NCI-H23 cells assessed as reduction in cell viability after 24 hrs by MTT assay; format: functional, cell-based; in short: as §1
A549 [7] = test: Induction of apoptosis in human A549 cells assessed as early apoptotic cells at 3 uM after 24 hrs by Annexin V-FITC/propidium iodide staining-based flow cytometric analysis (reference value: 2.73%); format: functional
[8] = Cytotoxicity against human QSG7701 cells assessed as reduction in cell viability after 24 hrs by MTT assay; format: cell-based; in short: as §1
A549 [9] = test: Induction of apoptosis in human A549 cells assessed as late apoptotic cells at 3 uM after 3 hrs by Annexin V-FITC/propidium iodide staining-based flow cytometric analysis (reference value: 4.52%); format: functional
A549 [10] = test: Induction of apoptosis in human A549 cells assessed as late apoptotic cells at 3 uM after 12 hrs by Annexin V-FITC/propidium iodide staining-based flow cytometric analysis (reference value: 4.52%); format: functional

Structure (SMILES): O=c1[nH]cc(F)c(=O)[nH]1 [FLUOROURACIL]
- Activity (A549 [1]): 4.22%
- Activity (A549 [2]): 10.68%
- Activity (IMR-90): Toxic
- Activity (A549 [3]): 7.91%
- Activity [4]: Toxic
- Activity (A549 [5]): 4.6%
- Activity (A549 [6]): 13.87%
- Activity (NCI-H460): Active
- Activity (NCI-H23): Active
- Activity (A549 [7]): 23.86%
- Activity [8]: Toxic
- Activity (A549 [9]): 4.75%
- Activity (A549 [10]): 5.83%
